# Results as given in ChEMBL document CHEMBL4270573, “Novel nicotinoyl pyrazoline derivates bearing N-methyl indole moiety as antitumor agents: Design, synthesis and evaluation” (Eur J Med Chem, 2018).
# Activity calls are given as the source filed them. No cut-off for these calls is given here.
# Assays:
# [1] = system: Mus musculus; assay: Hepatotoxicity in nude mouse xenografted with human HeLa cells assessed as edema in liver at 10 to 20 mg/kg, ip after 14 days by hematoxylin and eosin staining based microscopic analysis; format: toxicity, organism-based; details: in vivo, 336 h
# Outline: (§1)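 HeLa xenograft nude mice with tumours near 100 mm³, randomised to four groups of 28 mice in total. Dosing was intraperitoneal: vehicle, CA-4 10 mg/kg, or test compound at 10 or 20 mg/kg, continued for 14 days. Heart, liver, kidney and spleen were then H&E-stained and examined for inflammatory infiltration, edema, necrosis and cell morphology.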
# [2] = system: HepG2; assay: Induction of apoptosis in human HepG2 cells assessed as viable cells at 0.040 uM after 24 hrs by Annexin V-FITC/propidium iodide staining based flow cytometric analysis (reference value: 94.5%); format: functional; details: HepG2, 24 h, read-out: Activity
# Outline: (§2)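 HepG2 and HeLa cells were exposed to 0, 0.02, 0.040, 0.060, 0.080 and 0.10 µM for 6, 12 and 24 h. Cells were double-stained with Annexin V-FITC/PI and read by flow cytometry. Apoptotic rate was the percentage of FITC-positive cells, counting early plus late apoptotic.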
# [3] = system: Mus musculus; assay: Toxicity in nude mouse xenografted with human HeLa cells assessed as morphological changes in spleen cells at 10 to 20 mg/kg, ip after 14 days by hematoxylin and eosin staining based microscopic analysis; format: organism-based; details: in vivo, 336 h
# [4] = system: HeLa; assay: Cell cycle arrest in human HeLa cells assessed as accumulation at G2/M phase at 0.060 uM after 24 hrs by propidium iodide staining based flow cytometric analysis (reference value: 17.72%); format: functional
# Outline: (§3)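 HepG2 and HeLa cells were exposed to 0, 0.020, 0.040, 0.060, 0.080 or 0.10 µM for 6, 12 or 24 h. DNA content was stained with propidium iodide and analysed by flow cytometry to give the percentage of cells in G0/G1, S and G2/M phases; sub-G1 cells were also recorded.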
# [5] = system: HepG2; assay: Induction of apoptosis in human HepG2 cells assessed as viable cells at 0.080 uM after 24 hrs by Annexin V-FITC/propidium iodide staining based flow cytometric analysis (reference value: 94.5%); format: functional; details: HepG2, 24 h, read-out: Activity; outline: as §2
# [6] = system: HeLa; assay: Induction of apoptosis in human HeLa cells assessed as late apoptotic cells at 0.040 uM after 24 hrs by Annexin V-FITC/propidium iodide staining based flow cytometric analysis (reference value: 4.98%); format: functional; outline: as §2
# [7] = system: Mus musculus; assay: Toxicity in nude mouse xenografted with human HeLa cells assessed as change in mouse heart weight at 10 to 20 mg/kg, ip after 14 days; format: organism-based; details: in vivo, 336 h
# [8] = system: HepG2; assay: Cell cycle arrest in human HepG2 cells assessed as accumulation at G0/G1 phase at 0.060 uM after 24 hrs by propidium iodide staining based flow cytometric analysis (reference value: 55.63%); format: functional; outline: as §3
# [9] = Selectivity index, ratio of CC50 for HEK293T cells to GI50 for human A549 cells; format: toxicity; details: HEK293T cells and A549 cells, read-out: Selectivity Index
# Outline: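 Ratio CC50/GI50: CC50 is the concentration reducing non-tumour 293T cell proliferation by 50%; GI50 is the concentration reducing cancer cell proliferation by 50%.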
# [10] = system: HeLa; assay: Cell cycle arrest in human HeLa cells assessed as accumulation at G2/M phase after 6 to 24 hrs by propidium iodide staining based flow cytometric analysis; format: functional; outline: as §3
# [11] = system: HepG2; assay: Induction of apoptosis in human HepG2 cells assessed as necrotic cells at 0.060 uM after 24 hrs by Annexin V-FITC/propidium iodide staining based flow cytometric analysis (reference value: 0.270%); format: functional; outline: as §2
# [12] = system: HepG2; assay: Induction of apoptosis in human HepG2 cells assessed as late apoptotic cells at 0.020 uM after 24 hrs by Annexin V-FITC/propidium iodide staining based flow cytometric analysis (reference value: 2.93%); format: functional; outline: as §2
# [13] = system: HepG2; assay: Induction of apoptosis in human HepG2 cells assessed as necrotic cells at 0.040 uM after 24 hrs by Annexin V-FITC/propidium iodide staining based flow cytometric analysis (reference value: 0.270%); format: functional; outline: as §2
# [14] = system: Mus musculus; assay: Toxicity in nude mouse xenografted with human HeLa cells assessed as necrosis in spleen at 10 to 20 mg/kg, ip after 14 days by hematoxylin and eosin staining based microscopic analysis; format: organism-based; details: in vivo, 336 h
# [15] = system: HepG2; assay: Cell cycle arrest in human HepG2 cells assessed as accumulation at G2/M phase after 6 to 24 hrs by propidium iodide staining based flow cytometric analysis; format: functional; outline: as §3
# [16] = system: HeLa; assay: Cell cycle arrest in human HeLa cells assessed as accumulation at G2/M phase at 0.040 uM after 24 hrs by propidium iodide staining based flow cytometric analysis (reference value: 17.72%); format: functional; outline: as §3
# [17] = system: Mus musculus; assay: Nephrotoxicity in nude mouse xenografted with human HeLa cells assessed as necrosis in kidney at 10 to 20 mg/kg, ip after 14 days by hematoxylin and eosin staining based microscopic analysis; format: toxicity, organism-based; details: in vivo, 336 h
# [18] = system: HeLa; assay: Induction of apoptosis in human HeLa cells assessed as necrotic cells at 0.080 uM after 24 hrs by Annexin V-FITC/propidium iodide staining based flow cytometric analysis (reference value: 0.242%); format: functional; outline: as §2
# [19] = system: HepG2; assay: Cell cycle arrest in human HepG2 cells assessed as accumulation at G0/G1 phase at 0.040 uM after 24 hrs by propidium iodide staining based flow cytometric analysis (reference value: 55.63%); format: functional; outline: as §3
# [20] = system: HeLa; assay: Cell cycle arrest in human HeLa cells assessed as accumulation at G0/G1 phase at 0.060 uM after 24 hrs by propidium iodide staining based flow cytometric analysis (reference value: 66.26%); format: functional; outline: as §3
# [21] = system: HeLa; assay: Cell cycle arrest in human HeLa cells assessed as accumulation at G0/G1 phase at 0.10 uM after 24 hrs by propidium iodide staining based flow cytometric analysis (reference value: 66.26%); format: functional; outline: as §3
# [22] = system: Mus musculus; assay: Hepatotoxicity in nude mouse xenografted with human HeLa cells assessed as cellular inflammatory infiltration in liver at 10 to 20 mg/kg, ip after 14 days by hematoxylin and eosin staining based microscopic analysis; format: toxicity, organism-based; details: in vivo, 336 h; outline: as §1
# [23] = system: HeLa; assay: Antitumor activity against human HeLa cells xenografted in nude mouse assessed as tumor volume at 20 mg/kg, ip after 14 days (reference value: 2292.17 mm3); format: functional
# [24] = target: T1, Tubulin (Homo sapiens) (UniProt P68371+Q9H4B7+P0DPH7+P68366+Q13509+Q71U36+P04350+Q3ZCM7+P07437+P68363+Q9BQE3+Q6PEY2+Q13885+Q9BVA1+Q9BUF5); assay: Inhibition of tubulin polymerization in human HepG2 cells assessed as abnormal mitotic spindle formation at 0.04 to 0.1 uM after 12 hrs by DAPI staining based immunofluorescence confocal laser scanning microscopic analysis; format: cell-based
# [25] = system: HepG2; assay: Cell cycle arrest in human HepG2 cells assessed as accumulation at S phase at 0.020 uM after 24 hrs by propidium iodide staining based flow cytometric analysis (reference value: 20.40%); format: functional; outline: as §3
# [26] = target: T1, Tubulin (Homo sapiens); assay: Inhibition of tubulin polymerization in human HeLa cells assessed as abnormal microtubule network formation at 0.04 to 0.1 uM after 12 hrs by DAPI staining based immunofluorescence confocal laser scanning microscopic analysis; format: cell-based
# [27] = system: HeLa; assay: Induction of apoptosis in human HeLa cells assessed as necrotic cells at 0.060 uM after 24 hrs by Annexin V-FITC/propidium iodide staining based flow cytometric analysis (reference value: 0.242%); format: functional; outline: as §2
compound,measurement,setting,value
COc1cccc(C2=NN(C(=O)c3ccc(C)nc3)C(c3cn(C)c4ccc(OC)cc34)C2)c1 (configuration not stated),Activity,[1],Non-Toxic
same,viability at 0.04 µM,[2],84.2%
same,Activity,[3],Non-Toxic
same,Activity,[4],65.43%
same,viability at 0.08 µM,[5],81.4%
same,Activity,[6],3.95%
same,Activity,[7],Non-Toxic
same,Activity,[8],15.79%
same,selectivity ratio,[9],3 to 10
same,Activity,[10],Dose-dependent effect
same,Activity,[11],1.45%
same,Activity,[12],3.18%
same,Activity,[13],2.2%
same,Activity,[14],Non-Toxic
same,Activity,[15],Dose-dependent effect
same,Activity,[16],27.81%
same,Activity,[17],Non-Toxic
same,Activity,[18],1.02%
same,Activity,[19],28.39%
same,Activity,[20],8.57%
same,Activity,[21],6.19%
same,Activity,[22],Non-Toxic
same,Activity,[23],881.93 mm3
same,inhibition,[24],Active
same,Activity,[25],19.81%
same,inhibition,[26],Active
same,Activity,[27],0.484%
